Experiments:
[1] = tested on: V79; test: Cytotoxicity of compound was assessed against suspended V79 cells under aerobic conditions in clonogenic assay; format: functional, Cricetulus griseus
How it was run: (§1)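 Clonogenic assay in suspended V79 Chinese hamster lung fibroblasts exposed to drug in air (A) or N2 (H). CT50 is the drug concentration (mM) that cuts clonogenicity to 50% of matched controls; mean ± SEM of 4 determinations. Where used, DFMO was given to exponentially growing monolayers in air for 48 h beforehand. Spermidine was added alongside the drug under the same conditions. Student's t-test was run against matched controls.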

[2] = Ratio of CT50 in aerobic condition to CT50 in hypoxic condition when V79 cells were exposed to 4 uM spermidine (CT50A/CT50H); format: functional
How it was run: (§2)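 Ratio of aerobic to hypoxic CT50 (CT50A/CT50H, air vs N2) from clonogenic assays in suspended V79 cells; each CT50 is the mean of 4 determinations. Where used, DFMO pretreatment was given to monolayers in air for 48 h. Spermidine was co-administered with the drug under the same conditions.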

[3] = Ratio of CT50 in aerobic condition to CT50 in hypoxic condition when V79 cells were exposed to 1 mM DFMO (CT50A/CT50H); format: functional; how it was run: as §2
[4] = tested on: V79; test: Cytotoxicity of compound was assessed against suspended V79 cells exposed to 1 mM DFMO and 0.5 mM spermidine under aerobic conditions in clonogenic assay; format: functional, Cricetulus griseus; how it was run: as §1
[5] = tested on: V79; test: Cytotoxicity of compound was assessed against suspended V79 cells exposed to 1 mM DFMO for 48 hr under hypoxic conditions in clonogenic assay; format: functional, Cricetulus griseus; how it was run: as §1
[6] = tested on: V79; test: Cytotoxicity of compound was assessed against suspended V79 cells under hypoxic conditions in clonogenic assay; format: functional, Cricetulus griseus; how it was run: as §1
[7] = tested on: V79; test: Cytotoxicity of compound was assessed against suspended V79 cells exposed to 0.1 mM DFMO and 4 uM spermidine under hypoxic conditions in clonogenic assay; format: functional, Cricetulus griseus; how it was run: as §1
[8] = Ratio of CT50 in aerobic condition to CT50 in hypoxic condition (CT50A/CT50H); format: functional; how it was run: as §2
[9] = tested on: V79; test: Cytotoxicity of compound was assessed against suspended V79 cells treated with 4 uM spermidine under aerobic conditions in clonogenic assay; format: functional, Cricetulus griseus; how it was run: as §1
[10] = tested on: V79; test: Cytotoxicity of compound was assessed against suspended V79 cells exposed to 4 uM spermidine under hypoxic conditions in clonogenic assay; format: functional, Cricetulus griseus; how it was run: as §1
[11] = Ratio of CT50 in aerobic condition to CT50 in hypoxic condition when V79 cells were exposed to 4 uM spermidine and 0.1 mM DFMO (CT50A/CT50H); format: functional; how it was run: as §2
[12] = tested on: V79; test: Cytotoxicity of compound was assessed against suspended V79 cells exposed to 0.1 mM DFMO and 4 uM spermidine under aerobic conditions in clonogenic assay; format: functional, Cricetulus griseus; how it was run: as §1
[13] = tested on: V79; test: Cytotoxicity of compound was assessed against suspended V79 cells exposed to 1 mM DFMO for 48 hr under aerobic conditions in clonogenic assay; format: functional, Cricetulus griseus; how it was run: as §1

Cl.Cl.Cl.NCCCCN(CCCN)CC(O)Cn1ccnc1[N+](=O)[O-] (stereo not drawn)
CT50 [1]: 2.6 mM
Ratio [2]: 2.3
Ratio [3]: 2.2
CT50 [4]: 0.63 mM
CT50 [5]: 0.74 mM
CT50 [6]: 1.28 mM
CT50 [7]: 0.88 mM
Ratio [8]: 2
CT50 [9]: 2.64 mM
CT50 [10]: 1.15 mM
Ratio [11]: 1.3
CT50 [12]: 1.15 mM
CT50 [13]: 1.63 mM

Source: ChEMBL document CHEMBL1139450, “Synthesis of a novel nitroimidazole-spermidine derivative as a tumor-targeted hypoxia-selective cytotoxin” (2004)
